Legend:
[1] = Partition coefficient (logD6.5); details: octanol/water, pH 6.5
[2] = Partition coefficient (logD7.4); details: octanol/water, pH 7.4
Renin [3] = target: T1, Renin (Homo sapiens, UniProt P00797); experiment: Tested in vitro for its ability to inhibit the human plasma renin at pH of 7.4; assay type: cell-free
T1 sequence (P00797 whole entry): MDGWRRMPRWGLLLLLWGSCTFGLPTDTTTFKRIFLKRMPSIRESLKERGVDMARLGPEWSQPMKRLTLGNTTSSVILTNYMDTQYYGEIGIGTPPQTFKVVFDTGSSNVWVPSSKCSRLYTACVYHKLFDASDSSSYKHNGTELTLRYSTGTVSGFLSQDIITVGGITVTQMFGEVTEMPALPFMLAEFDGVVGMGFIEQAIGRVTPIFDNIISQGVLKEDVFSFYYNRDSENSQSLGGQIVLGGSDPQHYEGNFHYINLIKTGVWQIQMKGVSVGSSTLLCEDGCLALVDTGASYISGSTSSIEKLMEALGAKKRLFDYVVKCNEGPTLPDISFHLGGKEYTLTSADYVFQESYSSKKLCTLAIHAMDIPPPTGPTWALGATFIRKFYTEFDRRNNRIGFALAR

Renin [4] = target: T1, Renin; experiment: Tested in vitro for its ability to inhibit the human plasma renin; assay type: cell-free
Summary of the method: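 IC50 against renin in plasma from the named species (dog, ferret, human, rat); single determination in most cases.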

[5] = Average area under curve for the compound at 10 mg/kg dose after intraduodenal administration to rat; details: in vivo
[6] = Average peak plasma concentration of compound after 1 mg/kg intravenous administration to rat
[7] = Oral bioavailability in rat; details: in vivo, intraduodenal, 10 mg/kg
[8] = Average area under curve for the compound at 1 mg/kg dose after intravenous administration to rat; details: in vivo
[9] = Average peak plasma concentration of compound after 10 mg/kg intraduodenal administration to rat

Structure (SMILES) | logD [1] | logD [2] | IC50 (Renin [3]) [nM] | IC50 (Renin [4]) [nM] | also measured
CCCC[C@H](O[C@@H](Cc1ccccc1)C(=O)N1CCC(OCOC)CC1)C(=O)N[C@@H](CC1CCCCC1)[C@@H](O)C[C@H](C(=O)NCCCNCCO)C(C)C | 2.5 | 1.8 | 6 | – | –
CCCC[C@H](O[C@@H](Cc1ccccc1)C(=O)N1CCC(OCOC)CC1)C(=O)N[C@@H](CC1CCCCC1)[C@@H](O)C[C@H](C(=O)NCCNC(C)=O)C(C)C | – | – | 2.6 | – | –
CCCC[C@H](O[C@@H](Cc1ccccc1)C(=O)N1CCC(OCOC)CC1)C(=O)N[C@@H](CC1CCCCC1)[C@@H](O)C[C@H](C(=O)NCCCN)C(C)C | 2.4 | 1.8 | 4.5 | – | –
CCCC[C@H](N[C@@H](Cc1ccccc1)C(=O)N1CCC(OCOC)CC1)C(=O)N[C@@H](CC1CCCCC1)[C@@H](O)C[C@H](C(=O)NCCN)C(C)C | – | – | – | 9.7 | –
CCCC[C@H](O[C@@H](Cc1ccccc1)C(=O)N1CCC(OCOC)CC1)C(=O)N[C@@H](CC1CCCCC1)[C@@H](O)C[C@H](C(=O)NCCNc1noc(N)n1)C(C)C | 4.5 | 4.4 | 3.1 | – | –
CCCC[C@H](N[C@@H](Cc1ccccc1)C(=O)N1CCC(OCOC)CC1)C(=O)N[C@@H](CC1CCCCC1)[C@@H](O)C[C@H](C(=O)NCC(=O)O)C(C)C | 2.3 | 2.8 | – | 12 | –
CCCC[C@H](O[C@@H](Cc1ccccc1)C(=O)N1CCC(OCOC)CC1)C(=O)N[C@@H](CC1CCCCC1)[C@@H](O)C[C@H](C(=O)NCCNC(N)=O)C(C)C | – | – | 2.8 | – | –
CCCC[C@H](O[C@@H](Cc1ccccc1)C(=O)N1CCC(OCOC)CC1)C(=O)N[C@@H](CC1CCCCC1)[C@@H](O)C[C@H](C(=O)NCCCNC(=O)OCc1ccccc1)C(C)C | – | – | 4.3 | – | –
CCCC[C@H](N[C@@H](Cc1ccccc1)C(=O)N1CCC(OCOC)CC1)C(=O)N[C@@H](CC1CCCCC1)[C@@H](O)C[C@H](C(=O)NCCC(=O)O)C(C)C | – | – | – | 8.4 | –
CCCC[C@H](N[C@@H](Cc1ccccc1)C(=O)N1CCC(OCOC)CC1)C(=O)N[C@@H](CC1CCCCC1)[C@@H](O)C[C@H](C(=O)NCc1ccccc1)C(C)C | > 5 | > 5 | – | 14 | AUC [5]: 1100 ng·h/mL; Cmax ([6]; in vivo): 1660 ng/mL; bioavailability [7]: 7%; AUC [8]: 1540 ng·h/mL; Cmax ([9]; in vivo): 930 ng/mL
CCCC[C@H](N[C@@H](Cc1ccccc1)C(=O)N1CCC(OCOC)CC1)C(=O)N[C@@H](CC1CCCCC1)[C@@H](O)C[C@H](C(=O)NCCNC(=O)OCc1ccccc1)C(C)C | – | – | – | 17 | –
CCCC[C@H](O[C@@H](Cc1ccccc1)C(=O)N1CCC(OCOC)CC1)C(=O)N[C@@H](CC1CCCCC1)[C@@H](O)C[C@H](C(=O)NCCC(=O)O)C(C)C | 1.9 | 2.8 | – | 6.8 | –
CCCC[C@H](O[C@@H](Cc1ccccc1)C(=O)N1CCC(OCOC)CC1)C(=O)N[C@@H](CC1CCCCC1)[C@@H](O)C[C@H](C(=O)NCCN)C(C)C | – | – | 3.9 | – | –
CCCC[C@H](N[C@@H](Cc1ccccc1)C(=O)N1CCC(OCOC)CC1)C(=O)N[C@@H](CC1CCCCC1)[C@@H](O)C[C@H](C(=O)NCC(C)(C)NCCO)C(C)C | – | – | – | 6.3 | AUC [5]: 66.3 ng·h/mL; Cmax ([6]; plasma): 3480 ng/mL; bioavailability [7]: 1%; AUC [8]: 477 ng·h/mL; Cmax ([9]; plasma): 80 ng/mL
CCCC[C@H](O[C@@H](Cc1ccccc1)C(=O)N1CCC(OCOC)CC1)C(=O)N[C@@H](CC1CCCCC1)[C@@H](O)C[C@H](C(=O)NCCNC(=O)OCc1ccccc1)C(C)C | – | – | 11 | – | –
CCCC[C@H](N[C@@H](Cc1ccccc1)C(=O)N1CCC(OCOC)CC1)C(=O)N[C@@H](CC1CCCCC1)[C@@H](O)C[C@H](C(=O)NCC[N+]1([O-])CCOCC1)C(C)C | – | – | – | 8.4 | –
CCCC[C@H](O[C@@H](Cc1ccccc1)C(=O)N1CCC(OCOC)CC1)C(=O)N[C@@H](CC1CCCCC1)[C@@H](O)C[C@H](C(=O)NCCCNC(N)=NC#N)C(C)C | 4.6 | 4.5 | 1.5 | – | –
CCCC[C@H](O[C@@H](Cc1ccccc1)C(=O)N1CCC(OCOC)CC1)C(=O)N[C@@H](CC1CCCCC1)[C@@H](O)C[C@H](C(=O)NCC(C)(C)N1CCOCC1)C(C)C | > 5 | > 5 | 5.9 | – | –
CCCC[C@H](O[C@@H](Cc1ccccc1)C(=O)N1CCC(OCOC)CC1)C(=O)N[C@@H](CC1CCCCC1)[C@@H](O)C[C@H](C(=O)NCCCNC(=NC#N)SC)C(C)C | – | – | – | 1.3 | –
CCCC[C@H](N[C@@H](Cc1ccccc1)C(=O)N1CCC(OCOC)CC1)C(=O)N[C@@H](CC1CCCCC1)[C@@H](O)C[C@H](C(=O)NCCC(=O)OCc1ccccc1)C(C)C | – | – | – | 23 | –
CCCC[C@H](O[C@@H](Cc1ccccc1)C(=O)N1CCC(OCOC)CC1)C(=O)N[C@@H](CC1CCCCC1)[C@@H](O)C[C@H](C(=O)NCCCNC(N)=S)C(C)C | – | – | 2.5 | – | –

Second part, led by results:

logD [1] | logD [2] | IC50 (Renin [3]) [nM] | IC50 (Renin [4]) [nM] | Structure (SMILES) | also measured
– | – | 2 | – | CCCC[C@H](O[C@@H](Cc1ccccc1)C(=O)N1CCC(OCOC)CC1)C(=O)N[C@@H](CC1CCCCC1)[C@@H](O)C[C@H](C(=O)NCCCNC(N)=O)C(C)C | –
4.1 | 4.2 | – | 6.1 | CCCC[C@H](N[C@@H](Cc1ccccc1)C(=O)N1CCC(OCOC)CC1)C(=O)N[C@@H](CC1CCCCC1)[C@@H](O)C[C@H](C(=O)NCCNc1n[nH]c(N)n1)C(C)C | AUC [5]: 94.8 ng·h/mL; Cmax ([6]; plasma): 810 ng/mL; bioavailability [7]: 2%; AUC [8]: 318 ng·h/mL; Cmax ([9]; plasma): 190 ng/mL
4.3 | 4.2 | 1.7 | – | CCCC[C@H](O[C@@H](Cc1ccccc1)C(=O)N1CCC(OCOC)CC1)C(=O)N[C@@H](CC1CCCCC1)[C@@H](O)C[C@H](C(=O)NCCCNc1nnc(N)[nH]1)C(C)C | –
– | – | – | 11 | CCCC[C@H](N[C@@H](Cc1ccccc1)C(=O)N1CCC(OCOC)CC1)C(=O)N[C@@H](CC1CCCCC1)[C@@H](O)C[C@H](C(=O)NCCNCCO)C(C)C | –
– | – | – | 21 | CCCC[C@H](N[C@@H](Cc1ccccc1)C(=O)N1CCC(OCOC)CC1)C(=O)N[C@@H](CC1CCCCC1)[C@@H](O)C[C@H](C(=O)NCC(=O)OCc1ccccc1)C(C)C | –
> 5 | > 5 | 1.8 | – | CCCC[C@H](O[C@@H](Cc1ccccc1)C(=O)N1CCC(OCOC)CC1)C(=O)N[C@@H](CC1CCCCC1)[C@@H](O)C[C@H](C(=O)NCCNC(N)=NC#N)C(C)C | –
2.7 | 3.3 | – | 9.5 | CCCC[C@H](N[C@@H](Cc1ccccc1)C(=O)N1CCC(OCOC)CC1)C(=O)N[C@@H](CC1CCCCC1)[C@@H](O)C[C@H](C(=O)NCCCN)C(C)C | –
2.7 | 3.5 | 4.7 | – | CCCC[C@H](O[C@@H](Cc1ccccc1)C(=O)N1CCC(OCOC)CC1)C(=O)N[C@@H](CC1CCCCC1)[C@@H](O)C[C@H](C(=O)NCC(C)(C)N)C(C)C | –
> 5 | > 5 | 9.2 | – | CCCC[C@H](O[C@@H](Cc1ccccc1)C(=O)N1CCC(OCOC)CC1)C(=O)N[C@@H](CC1CCCCC1)[C@@H](O)C[C@H](C(=O)NCC/N=C(\NC#N)SC)C(C)C | –
3.9 | 4 | 1.1 | – | CCCC[C@H](O[C@@H](Cc1ccccc1)C(=O)N1CCC(OCOC)CC1)C(=O)N[C@@H](CC1CCCCC1)[C@@H](O)C[C@H](C(=O)NCCNc1n[nH]c(N)n1)C(C)C | –
4.3 | 4.3 | 2.4 | – | CCCC[C@H](O[C@@H](Cc1ccccc1)C(=O)N1CCC(OCOC)CC1)C(=O)N[C@@H](CC1CCCCC1)[C@@H](O)C[C@H](C(=O)NCCCNC(C)=O)C(C)C | –
– | – | 12 | – | CCCC[C@H](O[C@@H](Cc1ccccc1)C(=O)N1CCC(OCOC)CC1)C(=O)N[C@@H](CC1CCCCC1)[C@@H](O)C[C@H](C(=O)NCCC(=O)OCC)C(C)C | –
– | – | – | 12 | CCCC[C@H](N[C@@H](Cc1ccccc1)C(=O)N1CCC(OCOC)CC1)C(=O)N[C@@H](CC1CCCCC1)[C@@H](O)C[C@H](C(=O)NCC(C)(C)N)C(C)C | –
– | – | 4.3 | – | CCCC[C@H](O[C@@H](Cc1ccccc1)C(=O)N1CCC(OCOC)CC1)C(=O)N[C@@H](CC1CCCCC1)[C@@H](O)C[C@H](C(=O)NCCCCN)C(C)C | –
> 5 | > 5 | 2.2 | – | CCCC[C@H](O[C@@H](Cc1ccccc1)C(=O)N1CCC(OCOC)CC1)C(=O)N[C@@H](CC1CCCCC1)[C@@H](O)C[C@H](C(=O)NCCNC(N)=S)C(C)C | –
4.4 | 4.4 | 1.3 | – | CCCC[C@H](O[C@@H](Cc1ccccc1)C(=O)N1CCC(OCOC)CC1)C(=O)N[C@@H](CC1CCCCC1)[C@@H](O)C[C@H](C(=O)NCCC/N=C(/NC)NC#N)C(C)C | –
2.9 | 3.5 | – | 7.9 | CCCC[C@H](N[C@@H](Cc1ccccc1)C(=O)N1CCC(OCOC)CC1)C(=O)N[C@@H](CC1CCCCC1)[C@@H](O)C[C@H](C(=O)NCCCNCCO)C(C)C | –
– | – | 3.3 | – | CCCC[C@H](O[C@@H](Cc1ccccc1)C(=O)N1CCC(OCOC)CC1)C(=O)N[C@@H](CC1CCCCC1)[C@@H](O)C[C@H](C(=O)NCCCCN1CCOCC1)C(C)C | –
– | – | 8.4 | – | CCCC[C@H](O[C@@H](Cc1ccccc1)C(=O)N1CCC(OCOC)CC1)C(=O)N[C@@H](CC1CCCCC1)[C@@H](O)C[C@H](C(=O)NCc1nn[nH]n1)C(C)C | –

— ChEMBL document CHEMBL1127457, “Nonpeptide renin inhibitors with good intraduodenal bioavailability and efficacy in dog” (J Med Chem, 1994)
